Assay results as given in ChEMBL document CHEMBL1140876, “Synthesis and antibacterial property of quinolines with potent DNA gyrase activity” (2009).
Converted amounts (≈) assume the structure as drawn. The source made the active and inactive calls. The calls are words filed in the database; no cut-off is given here.

Columns and labels:
[1] = Inhibition of DNA gyrase assessed as pBR322 DNA relaxation at 1 uM
Summary of the method: (§1)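 Relaxation without ATP: gyrase (60 nM) with supercoiled pBR322 DNA (6 nM) and drug at […] for 1 h at 37 °C; relaxation judged by gel. Ciprofloxacin, novobiocin and nalidixic acid comparators.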

[2] = Inhibition of DNA gyrase assessed as pBR322 DNA relaxation at 5 uM; summary of the method: as §1
[3] = Inhibition of DNA gyrase assessed as conversion of relaxed pBR322 to supercoiled form
Summary of the method: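 Supercoiling in 15 µL reactions: gyrase assay buffer, 150 ng relaxed pBR322, 2–3 µL purified DNA gyrase, 3 h at 37 °C (E. coli); stopped with 50% glycerol/0.25% bromophenol blue; 1% agarose in 1× TBE pH 8.3, 90 V 3 h; ethidium bromide stain; supercoiled band brightness by densitometry. Ciprofloxacin comparator.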

Escherichia coli [4] = assay: Inhibition of DNA gyrase gene expression in Escherichia coli assessed as decrease in band intensity by RT-PCR amplification
Summary of the method: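 E. coli treated with drug; total RNA from cells sampled up to 24 h; 2 µg RNA to cDNA with MMLV reverse transcriptase; gyrase gene PCR (94 °C 4 min initial denaturation, 72 °C 7 min final extension); products on agarose gel, band intensity normalized to GAPDH; untreated cells as negative control.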

Staphylococcus aureus [5] = assay: Antimicrobial activity against Staphylococcus aureus by broth microdilution assay; assay type: functional
Summary of the method: (§2)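 Broth microdilution per NCCLS 1997 in 96-well plate; final inoculum 10^5 cfu/mL; incubated 35.7 °C in air 18–20 h; MIC read as lowest concentration with no visible growth.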

Escherichia coli [6] = assay: Antimicrobial activity against Escherichia coli by broth microdilution assay; assay type: functional; summary of the method: as §2
Pseudomonas aeruginosa [7] = assay: Antimicrobial activity against Pseudomonas aeruginosa by broth microdilution assay; assay type: functional; summary of the method: as §2
Klebsiella pneumoniae [8] = assay: Antimicrobial activity against Klebsiella pneumoniae by broth microdilution assay; assay type: functional; summary of the method: as §2
Salmonella typhi = assay: Antimicrobial activity against Salmonella typhi by broth microdilution assay; assay type: functional, Salmonella enterica subsp. enterica serovar Typhi; details: Salmonella enterica
Summary of the method: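 Broth microdilution in 96-well plates following the NCCLS 1997 protocol. Final inoculum was 10^5 cfu/mL, with a control organism run alongside. Plates were incubated at 35.7 °C in air for 18–20 h. MIC is the lowest concentration with no visible growth.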

Bacillus subtilis [9] = assay: Antimicrobial activity against Bacillus subtilis by broth microdilution assay; assay type: functional; summary of the method: as §2
Staphylococcus aureus [10] = assay: Antimicrobial activity against Staphylococcus aureus at 5 ug after 24 hrs by disk diffusion method; assay type: functional; details: read-out: IZ
Summary of the method: (§3)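 Inoculum made in 0.85% saline against McFarland standard, swabbed evenly onto nutrient agar; sterile filter-paper discs set equidistant and loaded with equal volumes of drug at varying amounts; zone of inhibition measured after 24 h at 37 °C; ciprofloxacin reference.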

Escherichia coli [11] = assay: Antimicrobial activity against Escherichia coli at 5 ug after 24 hrs by disk diffusion method; assay type: functional; details: read-out: IZ; summary of the method: as §3
Pseudomonas aeruginosa [12] = assay: Antimicrobial activity against Pseudomonas aeruginosa at 5 ug after 24 hrs by disk diffusion method; assay type: functional; details: read-out: IZ; summary of the method: as §3
Klebsiella pneumoniae [13] = assay: Antimicrobial activity against Klebsiella pneumoniae at 5 ug after 24 hrs by disk diffusion method; assay type: functional; details: read-out: IZ; summary of the method: as §3
Salmonella typhimurium [14] = assay: Antimicrobial activity against Salmonella Typhimurium at 5 ug after 24 hrs by disk diffusion method; assay type: functional, Salmonella enterica subsp. enterica serovar Typhimurium; details: Salmonella enterica, read-out: IZ; summary of the method: as §3
Staphylococcus aureus [15] = assay: Antimicrobial activity against Staphylococcus aureus at 10 ug after 24 hrs by disk diffusion method; assay type: functional; details: read-out: IZ; summary of the method: as §3
Escherichia coli [16] = assay: Antimicrobial activity against Escherichia coli at 10 ug after 24 hrs by disk diffusion method; assay type: functional; details: read-out: IZ; summary of the method: as §3
Pseudomonas aeruginosa [17] = assay: Antimicrobial activity against Pseudomonas aeruginosa at 10 ug after 24 hrs by disk diffusion method; assay type: functional; details: read-out: IZ; summary of the method: as §3
Klebsiella pneumoniae [18] = assay: Antimicrobial activity against Klebsiella pneumoniae at 10 ug after 24 hrs by disk diffusion method; assay type: functional; details: read-out: IZ; summary of the method: as §3
Salmonella typhimurium [19] = assay: Antimicrobial activity against Salmonella Typhimurium at 10 ug after 24 hrs by disk diffusion method; assay type: functional, Salmonella enterica subsp. enterica serovar Typhimurium; details: Salmonella enterica, read-out: IZ; summary of the method: as §3
Staphylococcus aureus [20] = assay: Antimicrobial activity against Staphylococcus aureus at 15 ug after 24 hrs by disk diffusion method; assay type: functional; details: read-out: IZ; summary of the method: as §3
Escherichia coli [21] = assay: Antimicrobial activity against Escherichia coli at 15 ug after 24 hrs by disk diffusion method; assay type: functional; details: read-out: IZ; summary of the method: as §3
Pseudomonas aeruginosa [22] = assay: Antimicrobial activity against Pseudomonas aeruginosa at 15 ug after 24 hrs by disk diffusion method; assay type: functional; details: read-out: IZ; summary of the method: as §3
Klebsiella pneumoniae [23] = assay: Antimicrobial activity against Klebsiella pneumoniae at 15 ug after 24 hrs by disk diffusion method; assay type: functional; details: read-out: IZ; summary of the method: as §3
Salmonella typhimurium [24] = assay: Antimicrobial activity against Salmonella Typhimurium at 15 ug after 24 hrs by disk diffusion method; assay type: functional, Salmonella enterica subsp. enterica serovar Typhimurium; details: Salmonella enterica, read-out: IZ; summary of the method: as §3
Bacillus subtilis [25] = assay: Antimicrobial activity against Bacillus subtilis at 15 ug after 24 hrs by disk diffusion method; assay type: functional; details: read-out: IZ; summary of the method: as §3
Staphylococcus aureus [26] = assay: Antimicrobial activity against Staphylococcus aureus at 20 ug after 24 hrs by disk diffusion method; assay type: functional; details: read-out: IZ; summary of the method: as §3
Escherichia coli [27] = assay: Antimicrobial activity against Escherichia coli at 20 ug after 24 hrs by disk diffusion method; assay type: functional; details: read-out: IZ; summary of the method: as §3
Pseudomonas aeruginosa [28] = assay: Antimicrobial activity against Pseudomonas aeruginosa at 20 ug after 24 hrs by disk diffusion method; assay type: functional; details: read-out: IZ; summary of the method: as §3
Klebsiella pneumoniae [29] = assay: Antimicrobial activity against Klebsiella pneumoniae at 20 ug after 24 hrs by disk diffusion method; assay type: functional; details: read-out: IZ; summary of the method: as §3
Salmonella typhimurium [30] = assay: Antimicrobial activity against Salmonella Typhimurium at 20 ug after 24 hrs by disk diffusion method; assay type: functional, Salmonella enterica subsp. enterica serovar Typhimurium; details: Salmonella enterica, read-out: IZ; summary of the method: as §3
Bacillus subtilis [31] = assay: Antimicrobial activity against Bacillus subtilis at 20 ug after 24 hrs by disk diffusion method; assay type: functional; details: read-out: IZ; summary of the method: as §3
Staphylococcus aureus [32] = assay: Antimicrobial activity against Staphylococcus aureus at 25 ug after 24 hrs by disk diffusion method; assay type: functional; details: read-out: IZ; summary of the method: as §3
Escherichia coli [33] = assay: Antimicrobial activity against Escherichia coli at 25 ug after 24 hrs by disk diffusion method; assay type: functional; details: read-out: IZ; summary of the method: as §3
Pseudomonas aeruginosa [34] = assay: Antimicrobial activity against Pseudomonas aeruginosa at 25 ug after 24 hrs by disk diffusion method; assay type: functional; details: read-out: IZ; summary of the method: as §3
Klebsiella pneumoniae [35] = assay: Antimicrobial activity against Klebsiella pneumoniae at 25 ug after 24 hrs by disk diffusion method; assay type: functional; details: read-out: IZ; summary of the method: as §3
Salmonella typhimurium [36] = assay: Antimicrobial activity against Salmonella Typhimurium at 25 ug after 24 hrs by disk diffusion method; assay type: functional, Salmonella enterica subsp. enterica serovar Typhimurium; details: Salmonella enterica, read-out: IZ; summary of the method: as §3
Bacillus subtilis [37] = assay: Antimicrobial activity against Bacillus subtilis at 25 ug after 24 hrs by disk diffusion method; assay type: functional; details: read-out: IZ; summary of the method: as §3

CO[C@@H]1[C@@H](OC(N)=O)[C@@H](O)[C@H](Oc2ccc3c(O)c(NC(=O)c4ccc(O)c(CC=C(C)C)c4)c(=O)oc3c2C)OC1(C)C
Activity [1]: Active | Activity [2]: inactive

Cn1c(=O)c2cc3n(c2n(C)c1=O)CC1C3Nc2ccc(Cl)cc2C1(C)C (centres undefined)
Activity [3]: Active | Activity [1]: Active | Activity (Escherichia coli [4]): Active | MIC50 (Staphylococcus aureus [5]): 0.25 µg/mL (≈ 0.65 µM) | MIC50 (Escherichia coli [6]): 0.06 µg/mL (≈ 0.156 µM) | MIC90 (Escherichia coli [6]): 0.25 µg/mL (≈ 0.65 µM) | MIC50 (Pseudomonas aeruginosa [7]): 0.125 µg/mL (≈ 0.325 µM) | MIC90 (Pseudomonas aeruginosa [7]): 1 µg/mL (≈ 2.6 µM) | MIC50 (Klebsiella pneumoniae [8]): 0.125 µg/mL (≈ 0.325 µM) | MIC90 (Klebsiella pneumoniae [8]): 2 µg/mL (≈ 5.2 µM) | MIC50 (Salmonella typhi): 0.09 µg/mL (≈ 0.234 µM) | MIC90 (Salmonella typhi): 0.15 µg/mL (≈ 0.39 µM) | MIC50 (Bacillus subtilis [9]): 0.25 µg/mL (≈ 0.65 µM) | MIC90 (Bacillus subtilis [9]): 1.2 µg/mL (≈ 3.12 µM) | zone of inhibition at 5 µg/disc (Staphylococcus aureus [10]): 20 mm | zone of inhibition at 5 µg/disc (Escherichia coli [11]): 10 mm | zone of inhibition at 5 µg/disc (Pseudomonas aeruginosa [12]): 10 mm | zone of inhibition at 5 µg/disc (Klebsiella pneumoniae [13]): 20 mm | zone of inhibition at 5 µg/disc (Salmonella typhimurium [14]): 10 mm | zone of inhibition at 10 µg/disc (Staphylococcus aureus [15]): 24 mm | zone of inhibition at 10 µg/disc (Escherichia coli [16]): 16 mm | zone of inhibition at 10 µg/disc (Pseudomonas aeruginosa [17]): 14 mm | zone of inhibition at 10 µg/disc (Klebsiella pneumoniae [18]): 26 mm | zone of inhibition at 10 µg/disc (Salmonella typhimurium [19]): 16 mm | zone of inhibition at 15 µg/disc (Staphylococcus aureus [20]): 26 mm | zone of inhibition at 15 µg/disc (Escherichia coli [21]): 18 mm | zone of inhibition at 15 µg/disc (Pseudomonas aeruginosa [22]): 16 mm | zone of inhibition at 15 µg/disc (Klebsiella pneumoniae [23]): 30 mm | zone of inhibition at 15 µg/disc (Salmonella typhimurium [24]): 18 mm | zone of inhibition at 15 µg/disc (Bacillus subtilis [25]): 6 mm | zone of inhibition at 20 µg/disc (Staphylococcus aureus [26]): 30 mm | zone of inhibition at 20 µg/disc (Escherichia coli [27]): 20 mm | zone of inhibition at 20 µg/disc (Pseudomonas aeruginosa [28]): 20 mm | zone of inhibition at 20 µg/disc (Klebsiella pneumoniae [29]): 34 mm | zone of inhibition at 20 µg/disc (Salmonella typhimurium [30]): 22 mm | zone of inhibition at 20 µg/disc (Bacillus subtilis [31]): 7 mm | zone of inhibition at 25 µg/disc (Staphylococcus aureus [32]): 36 mm | zone of inhibition at 25 µg/disc (Escherichia coli [33]): 23 mm | zone of inhibition at 25 µg/disc (Pseudomonas aeruginosa [34]): 23 mm | zone of inhibition at 25 µg/disc (Klebsiella pneumoniae [35]): 36 mm | zone of inhibition at 25 µg/disc (Salmonella typhimurium [36]): 24 mm | zone of inhibition at 25 µg/disc (Bacillus subtilis [37]): 9 mm
